# Out of some 290,000 compounds screened, about 1,600 (0.55%) were called active. This is one part of a sample in which actives are shown more often than they occur.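 How the source made its calls: active means inhibition above the mean of all tested compounds plus 3 SD, set per campaign (cut at about 35% in these data); inactive means the rest.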
# System: Hepatitis C virus NS3 helicase
# Assay: inhibitors of HCV NS3 helicase, primary screen, biochemical, Cy5 molecular beacon fluorescence (AID 1800);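 further: 0% = DMSO wells and 100% = thioflavine S control wells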
# Conditions: NS3 helicase DNA unwinding, at 10.9 µM, stronger effect = higher value
# Outline: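 Control set: DMSO versus 110 µM thioflavine S; Material: NS3 helicase fragment of HCV; Measured by: Cy5 fluorescence at 0 and 60 min, beacon hairpin quenching; Read-out basis: percent inhibition from t60/t0 fluorescence ratio; Times: reaction time 60 min, 25 °C; Repeats: single replicate; Compound dosing: single dose, 10.9 µM nominal final, DMSO 0.8% final.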
row,SMILES,inhibition
1,O=c1nc2s/c(=C\c3ccco3)c(=O)n2nc1Cc1ccccc1,45.8% (active)
2,CCOc1ccc(CN2CCNC(=O)C2CC(=O)NCCCC2CCCC2)cc1 (stereo not drawn),-18.7% (inactive)
3,O=C(CCC(=O)n1ncc2ccccc21)NCc1ccccc1Cl,12.6% (inactive)
4,CC1CN(C(=S)Nc2cccc(F)c2)CC(C)O1 (stereo not drawn),-3.8% (inactive)
5,COc1nnc(-c2ccc(C)c(S(=O)(=O)N(C)C)c2)c2ccccc12,-1.73% (inactive)
6,CC1CCCN(c2ccc(C(=O)NCCc3ccccc3)cn2)C1 (stereo not drawn),-1.78% (inactive)
7,CC1CCN(S(=O)(=O)c2ccc(NC(=O)C3CC(=O)N(c4ccccc4)C3)cc2)CC1 (stereo not drawn),-43.1% (inactive)
8,COc1ccc(/C=C(/NC(=O)c2ccccc2)C(=O)Nc2cccc(C(=O)O)c2)cc1,3.56% (inactive)
9,Cc1ccc(C(=O)O)cc1-c1ccc(/C=C2\SC(=O)N(CC(=O)Nc3ccc4c(c3)OCO4)C2=O)o1,46.3% (active)
10,O=C(Nc1ccccc1)C1CCN(C(=O)c2ccc(Br)cc2)CC1,-8.93% (inactive)
11,CCc1cc2c(=O)n(-c3ccccc3)c(SCC(=O)O)nc2s1,5.68% (inactive)
12,Cc1ccccc1/C=C\c1nc(O)c([N+](=O)[O-])c(=O)[nH]1,9.37% (inactive)
13,O=C1/C(=C/c2cccs2)CCc2ccccc21,-2.06% (inactive)
14,CCC1C/C(=C/c2cccs2)C(=O)/C(=C/c2cccs2)C1 (stereo not drawn),44.1% (active)
15,Cc1cc2c(cc1C)N(C(=O)CN1C(=O)c3ccccc3C1=O)C(C)(C)c1ssc(=S)c1-2,-5.01% (inactive)
16,Cc1cc(O)c(C(=O)/C=C/c2c(F)c(F)c(F)c(F)c2F)c(=O)o1,53.7% (active)
17,CC1(C)CC(=O)c2c(n(S(=O)(=O)c3ccccc3)c3ccc(NS(=O)(=O)c4ccccc4)cc23)C1,-3.21% (inactive)
18,Cc1nn2c(c1-c1ccccc1)N=C(c1ccco1)CC2c1ccccc1 (stereo not drawn),39.1% (active)
19,COCCNC(=O)C(c1ccc(C)cc1)N(C(=O)CCC(=O)Nc1ccccn1)c1cccc(C)c1 (stereo not drawn),-11.8% (inactive)
20,Cc1ccc(S(=O)(=O)NCCC(c2ccccc2)c2ccccc2)cc1C(=O)O,38.8% (active)
21,COC(=O)c1cnn2c(C(F)(F)F)cc(-c3ccco3)nc12,18.2% (inactive)
22,Cc1occc1C(=O)N/N=C/c1ccc(-c2cccc([N+](=O)[O-])c2)o1,45.3% (active)
23,O=C1N/C(=C/c2cccn2-c2ccccc2)C(=O)N1c1cccc(Cl)c1,43% (active)
24,Cc1[nH]n(-c2cccc(Cl)c2)c(=O)c1-c1ccc(Cl)cc1,1.96% (inactive)
25,O=C(CC1C(=O)NCCN1C(=O)c1ccc([N+](=O)[O-])cc1)Nc1cccc(Cl)c1 (stereo not drawn),-5.86% (inactive)

row,SMILES,inhibition
1,O=C(O)c1cc(S(=O)(=O)NC2CCCc3ccccc32)ccc1O (stereo not drawn),7.44% (inactive)
2,O=C(c1cccc(C(=O)N2CCN(c3ccc(F)cc3)CC2)c1)N1CCN(c2ccc(F)cc2)CC1,-2.81% (inactive)
3,COc1cc2c(cc1OC)C(c1ccccc1Br)NC(=O)C2 (stereo not drawn),1.43% (inactive)
4,Cn1ncc2c(N3CCCCC3)nc(NCCCO)nc21,5.11% (inactive)
5,COc1ccc(-n2ncc3c(SCC(=O)NNC(C)=O)ncnc32)cc1,5.53% (inactive)
6,Cc1cc([N+](=O)[O-])c(-c2ccc(/C=N/n3cnnc3)o2)cc1Cl,12.9% (inactive)
7,COc1ccc(-c2cc(C(=O)N3CCN(Cc4ccc5c(c4)OCO5)CC3)on2)cc1OC,-19.4% (inactive)
8,O=c1c(-c2cccc(Cl)c2)c[nH]n1-c1ccccc1,4.7% (inactive)
9,CC(=O)Nc1ccc(NC(=O)CSc2ncnc3c2cnn3Cc2ccccc2)cc1,-5.31% (inactive)
10,CN(c1ccccc1)c1ccc(/C=c2\s/c(=C(/C#N)C(=O)C(C)(C)C)n(Cc3ccco3)c2=O)cc1,37% (active)
11,Cc1ccc(C2=N/C(=C\c3ccc(OS(=O)(=O)c4ccc(C)cc4)cc3)C(=O)O2)cc1,40.6% (active)
12,Cc1ccc(-c2n[nH]c(=S)n2/N=C/c2cc3c(cc2[N+](=O)[O-])OCO3)cc1,8.58% (inactive)
13,COc1cc(C(=O)Nc2oc(-c3ccccc3)c(-c3ccccc3)c2C#N)cc(OC)c1OC,-0.57% (inactive)
14,O=C(Nc1ccc2nccnc2c1)c1ccco1,-0.83% (inactive)
15,CC(C)c1ccc(S(=O)(=O)N2CCN(C(=O)c3ccc(N4CCCC4)c([N+](=O)[O-])c3)CC2)cc1,-8.12% (inactive)
16,CCc1cccc(C)c1N1C(=O)CN(Cc2ccccc2)C1=S,-10.7% (inactive)
17,O=C(c1ccco1)N1CCN(C(=S)Nc2cc(F)cc(F)c2)CC1,-5.92% (inactive)
18,O=C(Oc1ccc(C(=S)N2CCOCC2)cc1)c1ccc(F)cc1,-0.77% (inactive)
19,CCCOc1ccc(C2C(C(=O)c3ccc(C)o3)=C(O)C(=O)N2CCCn2ccnc2)cc1 (stereo not drawn),-15.3% (inactive)
20,COC(=O)c1ccc(/C=C2/C(=O)Oc3ccccc32)cc1,4.46% (inactive)
21,CC(=O)c1ccccc1OCc1ccc(C(=O)c2ccccc2)cc1,-8.3% (inactive)
22,Cc1ccc(N=C2NC(=O)/C(=C/C=C/c3ccco3)S2)cc1C,60.8% (active)
23,CC1(C)NC(=O)N(CCCCSc2ccc(Cl)cc2)C1=O,-1.4% (inactive)
24,Cc1ccc(/C=C/C(=O)Nc2cc(S(=O)(=O)N3CCCCCC3)ccc2OCC(F)(F)F)o1,21.8% (inactive)
25,CCC(C(=O)OC)n1cnc2c(oc3ccccc32)c1=O (stereo not drawn),-6.44% (inactive)

row,SMILES,inhibition
1,Cc1cc(N2C(=O)C(=O)/C(=C(/O)c3ccc(Cl)cc3)C2c2cccc(Br)c2)no1 (stereo not drawn),24.4% (inactive)
2,Cc1cccc(C)c1-n1c(C)cc(/C=C2\C(=O)NN(c3ccccc3)C2=O)c1C,9.92% (inactive)
3,CC1(C)NC(=O)N(CC(=O)Nc2cc(C(F)(F)F)cc(C(F)(F)F)c2)C1=O,-6.82% (inactive)
4,O=C(NCCc1ccccn1)c1nc(Cn2cc([N+](=O)[O-])cn2)no1,2.16% (inactive)
5,O=c1cc(O)c(-c2cccc(C(F)(F)F)c2)c(Cl)[nH]1,13.8% (inactive)
6,COc1cc(NC(=O)CCS(=O)(=O)c2ccc3c(c2)oc(=O)n3C)cc(OC)c1,3.01% (inactive)
7,O=C(NCc1ccccn1)c1ccc2nc(-c3ccco3)c(-c3ccco3)nc2c1,31.3% (inactive)
8,CC1=C(C(=O)OCC2CCCCC2)C(c2ccc(F)cc2)NC(=O)N1 (stereo not drawn),0.43% (inactive)
9,Cc1ccccc1NC(=O)CN1C(=O)N/C(=C\c2cccn2-c2cccc(C(=O)O)c2)C1=O,21.8% (inactive)
10,Cc1cccc(CCNS(=O)(=O)c2ccc3c(c2)NC(=O)CO3)c1,-2.06% (inactive)
11,COc1ccc(C2/C(=C(/O)c3ccccc3)C(=O)C(=O)N2C)c(OC)c1 (stereo not drawn),3.37% (inactive)
12,O=C(NNc1ccccn1)c1ccc(Cl)nc1,-0.49% (inactive)
13,CCOc1cc(-c2noc(CCCC(=O)NC3CCCCC3)n2)ccc1OC,-0.34% (inactive)
14,CCOC(=O)c1nnn(-c2nonc2OC)c1-c1ccccc1,5.43% (inactive)
15,O=C1CC(N2CCN(c3ccc(F)cc3)CC2)C(=O)N1c1ccccc1 (stereo not drawn),-13.4% (inactive)
16,CC(=O)Nc1ccc(NC(=O)CCCNC(=O)c2ccc(Cl)cc2)cc1,-9.29% (inactive)
17,Fc1ccc(-c2ccc(-c3nn4c(-c5ccco5)nnc4s3)o2)cc1,40.9% (active)
18,CS(=O)(=O)N1CCN(CC(=O)NC2CCCC2)CC1,2.51% (inactive)
19,CN(Cc1ccc(F)cc1)C(=O)COc1ccc2ccccc2c1,-17.8% (inactive)
20,COCCCNS(=O)(=O)c1cccc(S(=O)(=O)c2cccc(S(=O)(=O)NCCCOC)c2)c1,3.55% (inactive)
21,O=C(N/N=C/c1ccco1)c1csc2c1CCCC2,42.9% (active)
22,CNc1nnc(-c2ccco2)s1,-1.81% (inactive)
23,Cc1cccc(NC(=O)c2sc3nc4c(c(-c5ccco5)c3c2N)CCC4)c1,93% (active)
